# Published values gathered from unrelated publications.
# Lines come from different studies, so protocols differ.
# Target: Focal adhesion kinase 1 (PTK2, Homo sapiens, UniProt Q05397)
SMILES,assay,conditions,remaining binding [%]
CC1CCCN1c1nccc(-c2cnn3ncccc23)n1 (centres unmarked),binding,1 µM,100
c1cncc(-c2cccc(Nc3nccc(NC4CCCCC4)n3)c2)c1,"binding, competition with immobilised ligand",10 µM,67
CNC(=O)[C@@H]1CC[C@@H](n2c(-c3ccc4cnccc4c3)nc3ccc(C(=O)NCc4cccc(C(N)=O)c4)cc32)C1,"binding, competition with immobilised ligand",1 µM,92
C[C@@H]1CN(c2ccc3ncc(-c4ccc5[nH]nc(C6CC6)c5c4)n3n2)C[C@H](C)O1,"binding, competition with immobilised ligand",50 nM,98
FC(F)(F)Oc1cccc(-c2cnc3ccc(-c4ccncc4)nn23)c1,"cell-free assay, competition with immobilised ligand",5 µM,83
COc1cccc(CNC(=O)c2nc3scc(COCc4ccc(C(=O)O)cc4)c3c(=O)[nH]2)c1,"cell-free assay, competition with immobilised ligand",1 µM,100
O=C(NCC1CCOCC1)c1n[nH]cc1NC(=O)c1c(F)cccc1F,"binding, competition with immobilised ligand",1 µM,100
O=C(O)c1cc(-c2ccc(C3CCNCC3)cc2)c2ccc(-c3ccc(C(F)(F)F)cc3)cc2c1,"cell-free assay, competition with immobilised ligand",1 µM,100
CCN1CCN(Cc2ccc(C(=O)Nc3ccc(C)c(Oc4ccc5c(c4)CC(=O)N5)c3)cc2C(F)(F)F)CC1,"binding, competition with immobilised ligand",1 µM,77
O=C(c1ccc(Nc2ncc(Cl)c(-c3cc4ccccc4s3)n2)cc1)N1CCC(N2CCCC2)CC1,"binding, competition with immobilised ligand",1 µM,78
Cc1cc(-c2cc(C(F)(F)F)ccc2O[C@H]2C[C@@]2(CNS(=O)(=O)c2ccc([N+](=O)[O-])cc2)c2ccc(F)cc2F)[nH]n1,"cell-free assay, competition with immobilised ligand",0.3 µM,22
c1ccc(N2CCN(Cc3nc4ccccc4[nH]3)CC2)nc1,"binding, competition with immobilised ligand",1 µM,86
O=C(NCCCN1CCOCC1)c1ccc(Nc2nccc(-c3cc4ccccc4s3)n2)cc1,"binding, competition with immobilised ligand",1 µM,100
C[C@H]1CCN(c2nccc(-c3cnn4ncccc34)n2)C1,binding,1 µM,100
Nc1ncc2c(n1)-c1c([nH]c3ccc(C#CC4CC4)cc13)CCCC2,"binding, competition with immobilised ligand",1 µM,91
CC(C)(C)c1ccc(-c2nc(CBr)nn2-c2cccc(O)c2)cc1,"cell-free assay, competition with immobilised ligand",10 µM,88
N#Cc1ccccc1CSc1nnc2c(n1)[nH]c1ccccc12,"binding, competition with immobilised ligand",10 µM,98
CC(=O)C1=C(C)N(c2cccc(C(F)(F)F)c2)C(=O)N[C@@H]1c1ccc(C#N)nc1,"cell-free assay, competition with immobilised ligand",1 µM,100
CN(C)c1ncc(F)c(-c2cnn3ncccc23)n1,binding,1 µM,100
COc1cc(-c2cn(C3CCc4ccccc4N(CC(F)(F)F)C3=O)nn2)ccc1-n1ccc(C)n1 (centres unmarked),"cell-free assay, competition with immobilised ligand",1 µM,100
c1cnn2ncc(-c3ccnc(N4CCC45COC5)n3)c2c1,binding,1 µM,99
CCS(=O)(=O)c1cc2cc(C[C@@](O)(CC(C)(C)c3ccc(F)cc3C(N)=O)C(F)(F)F)[nH]c2cn1,"cell-free assay, competition with immobilised ligand",1 µM,100
O=C(c1ccc(Nc2ncc(Cl)c(-c3ccc(Cl)s3)n2)cc1)N1CCC(N2CCCC2)CC1,"binding, competition with immobilised ligand",1 µM,41
